For data set [1], the system named is Jurkat. Description: Selectivity index, ratio of CC50 for human PHA-activated PBMC to CC50 for human Jurkat cells.
Data set [2] has as its system Jurkat. Description: Antiproliferative activity against human Jurkat cells after 1 to 3 days by MTS assay. Format: functional. A digest of the protocol:
(§1)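 Leukemic lines grown in RPMI 1640 with 10% FCS, penicillin/streptomycin and L-glutamine at 37°C, 5% CO2. Cells washed twice in PBS, plated in quadruplicate with compound at 0, 1, 5, 10, 20 and 50 µM for 1, 2 and 3 days. MTS added for 3 h at 37°C, absorbance read at 490 nm. CC50 after 3 days by linear regression, mean ± SD of 3 independent experiments.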

In data set [3] the test system is MV4-11. Description: Antiproliferative activity against human MV4-11 cells after 1 to 3 days by MTS assay. Format: functional. A digest of the protocol:
as §1
On the technique in general: Tetrazolium dyes change colour on reduction, which living cells bring about.

Data set [4] can be described thus: Cytotoxicity against human PHA-activated PBMC after 1 to 3 days by MTS assay. The class given is cell-based. In a few lines: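 PBMNC from blood of healthy volunteers, isolated by Ficoll gradient centrifugation and stimulated with PHA (5 µg/mL). Cells washed in PBS, plated in quadruplicate with compound at 0, 1, 5, 10, 20 and 50 µM for 1 to 3 days. MTS read at 490 nm after 3 h at 37°C. CC50 at day 3 by linear regression, mean ± SD of 3 independent experiments.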

Data set [5] deals with Casein kinase II (Homo sapiens, UniProt P19784+P67870+P68400). Description: Inhibition of human recombinant CK2 expressed in Escherichia coli BL21(DE3) using RRRDDDSDDD as substrate after 15 mins by capillary electrophoretic analysis.
Sequence of Casein kinase II (P67870 whole entry): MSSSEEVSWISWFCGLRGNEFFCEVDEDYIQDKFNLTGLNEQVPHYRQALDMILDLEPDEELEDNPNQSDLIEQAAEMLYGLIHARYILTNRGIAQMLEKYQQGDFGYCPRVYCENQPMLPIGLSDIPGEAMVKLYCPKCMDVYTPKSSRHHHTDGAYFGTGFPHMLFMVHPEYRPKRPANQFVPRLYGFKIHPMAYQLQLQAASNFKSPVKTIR
Sequence of Casein kinase II (P68400 whole entry): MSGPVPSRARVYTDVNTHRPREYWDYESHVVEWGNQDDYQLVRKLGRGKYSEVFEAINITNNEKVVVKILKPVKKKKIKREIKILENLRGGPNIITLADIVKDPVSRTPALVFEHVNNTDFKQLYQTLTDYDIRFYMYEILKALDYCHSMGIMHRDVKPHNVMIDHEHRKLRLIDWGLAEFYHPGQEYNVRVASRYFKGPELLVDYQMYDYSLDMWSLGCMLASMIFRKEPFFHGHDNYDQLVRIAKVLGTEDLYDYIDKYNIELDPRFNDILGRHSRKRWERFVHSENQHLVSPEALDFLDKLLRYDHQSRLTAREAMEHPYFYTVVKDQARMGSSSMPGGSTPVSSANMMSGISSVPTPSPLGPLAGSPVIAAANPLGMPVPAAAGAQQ
Sequence of Casein kinase II (P19784 whole entry): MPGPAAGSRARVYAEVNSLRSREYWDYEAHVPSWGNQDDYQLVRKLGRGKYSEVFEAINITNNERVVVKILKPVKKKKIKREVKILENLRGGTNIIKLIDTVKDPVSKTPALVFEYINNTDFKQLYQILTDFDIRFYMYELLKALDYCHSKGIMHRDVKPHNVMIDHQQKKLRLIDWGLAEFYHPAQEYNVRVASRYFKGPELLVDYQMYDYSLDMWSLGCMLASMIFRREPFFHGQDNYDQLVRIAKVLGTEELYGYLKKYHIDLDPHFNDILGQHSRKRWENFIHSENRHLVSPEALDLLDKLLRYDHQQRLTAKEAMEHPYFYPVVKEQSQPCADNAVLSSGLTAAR
Data set [6] relates to K562. Briefly: Antiproliferative activity against human K562 cells after 1 to 3 days by MTS assay. Format: functional. A digest of the protocol: as §1
Data set [7] relates to U-937. Briefly: Antiproliferative activity against human U937 cells after 1 to 3 days by MTS assay. Format: functional. In a few lines:
as §1

In data set [8] the test system is MV4-11. Briefly: Selectivity index, ratio of CC50 for human PHA-activated PBMC to CC50 for human MV4-11 cells.

The values that follow come from ChEMBL document CHEMBL2401624, “Synthesis and biological evaluation of novel substituted pyrrolo[1,2-a]quinoxaline derivatives as inhibitors of the human protein kinase CK2” (Eur J Med Chem, 2013).

Structures are written as SMILES.

As for `O=C(O)c1nc2cc(Nc3cccc(Cl)c3)ccc2n2cccc12`, in data set [1], the “Selectivity Index” value is on record as 1.6. Further, the CC50 was 31.4 µM in data set [2]; 47 µM in data set [3]; > 50 µM in data set [4]; > 50 µM in data set [6]; 39.2 µM in data set [7]. Besides, in data set [5], the 50% inhibitory concentration (IC50) was 0.982 µM.

With `C#Cc1cccc(Nc2ccc3c(c2)nc(C(=O)O)c2cccn23)c1`, the concentration for half-maximal inhibition (IC50) in data set [5] is 0.85 µM.

For the molecule `O=C(O)c1ccc2c(c1)nc(Nc1cccc(Cl)c1)c1cc(-c3cccnc3)cn12`, in data set [5], the IC50 stood at 1.57 µM.

Take `C#Cc1cccc(Nc2nc3cc(C(=O)O)ccc3n3cc(-c4cccnc4)cc23)c1`: the IC50 in data set [5] amounted to 0.89 µM.

As for `Nc1cccc(C#Cc2ccc3c(c2)nc(C(=O)O)c2cccn23)c1`, the half-maximal inhibitory concentration (IC50) in data set [5] stood at 8.25 µM.

As for `O=C(O)c1cc2c(Nc3cccc(Cl)c3)nc3ccccc3n2c1`, the cytotoxic concentration (CC50) in data set [2], in data set [3], in data set [4], in data set [6] and in data set [7] was > 50 µM each time. Also, in data set [5], the IC50 was 4.28 µM.

Take `C#Cc1cccc(Nc2nc3ccccc3n3cc(C(=O)O)cc23)c1`: the CC50 in data set [2] is 41 µM; in data set [3] it was > 50 µM; in data set [4] it was > 50 µM; in data set [6], > 50 µM; in data set [7], > 50 µM. In addition, the IC50 in data set [5] was 1.89 µM.

For `O=C(O)c1ccn2c1c(Nc1cccc(Cl)c1)nc1ccccc12`, the CC50 in data set [2] is > 50 µM; in data set [3] it was > 50 µM; in data set [4] it was > 50 µM; in data set [6], 42 µM; in data set [7], 47.7 µM. Besides, in data set [5], the half-maximal inhibitory concentration (IC50) is 0.049 µM.

As for `C#Cc1cccc(Nc2nc3ccccc3n3ccc(C(=O)O)c23)c1`, the CC50 in data set [2], in data set [3], in data set [4], in data set [6] and in data set [7] was > 50 µM in each case. In addition, the IC50 in data set [5] came to 0.134 µM.

For `O=C(O)c1ccc2c(c1)nc(Nc1cccc(Cl)c1)c1cccn12`, the “Selectivity Index” value in data set [8] is >2.5. In addition, the CC50 in data set [2] was > 50 µM; in data set [3] it was 20 µM; in data set [4], > 50 µM; in data set [6] it was > 50 µM; in data set [7] it was > 50 µM. Moreover, the IC50 in data set [5] was 0.118 µM.

On to `C#Cc1cccc(Nc2nc3cc(C(=O)O)ccc3n3cccc23)c1`, for which, in data set [8], the “Selectivity Index” value is on record as >2.5. For the same molecule, the CC50 is > 50 µM in data set [2]; 20 µM in data set [3]; > 50 µM in data set [4]; > 50 µM in data set [6]; > 50 µM in data set [7]. Further, in data set [5], the 50% inhibitory concentration (IC50) turned out to be 0.078 µM.

For the molecule `O=C(O)c1ccc2nc(Nc3cccc(Cl)c3)c3cccn3c2c1`, the CC50 in data set [2], in data set [3], in data set [4], in data set [6] and in data set [7] was > 50 µM in each case. Moreover, the IC50 in data set [5] was 0.834 µM.

Regarding `C#Cc1cccc(Nc2nc3ccc(C(=O)O)cc3n3cccc23)c1`, the 50% cytotoxic concentration (CC50) in data set [2], in data set [3], in data set [4], in data set [6] and in data set [7] was > 50 µM each time. The 50% inhibitory concentration (IC50) in data set [5] was determined as 0.834 µM.

For `O=c1oc2c(O)c(O)cc3c(=O)oc4c(O)c(O)cc1c4c23` [ELLAGIC ACID], the half-maximal inhibitory concentration (IC50) in data set [5] was determined as 0.04 µM.

Turning to `O=C(O)c1ccc2c(c1)nc(Nc1cccc(Cl)c1)c1ccncc12` [SILMITASERTIB], the CC50 in data set [2] was 4.5 µM; in data set [3], 3 µM; in data set [4], 50 µM; in data set [6] it was 7 µM; in data set [7], 4.2 µM.

One may read the CC50 as the concentration giving 50% cytotoxicity. High values mean better tolerance by the cells, low ones harm at low concentration. By IC50 is commonly meant the point on the concentration scale where inhibition reaches its midpoint.
